# Test results as given in ChEMBL document CHEMBL1123924, “Structure-activity studies of antagonists of luteinizing hormone-releasing hormone with emphasis on the amino-terminal region” (1987).
# Residues, ends and D or L forms follow the SMILES beside them.
# Key:
# Assay type in all cases: functional
# Rattus norvegicus [1] = species: Rattus norvegicus; test: Antiovulatory activity was expressed as the percentage of 9 rats blocked at a dose 0.5 ug.
# Outline: (§1)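 Sprague-Dawley rats given peptide by subcutaneous injection at noon on the day of proestrus, in 40% propane-1,2-diol–0.9% saline vehicle. Oviducts examined for ova the following day.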
# Rattus norvegicus [2] = species: Rattus norvegicus; test: Antiovulatory activity was expressed as the percentage of 9 rats blocked at a dose 1 ug.; outline: as §1
# Rattus norvegicus [3] = species: Rattus norvegicus; test: Antiovulatory activity was expressed as the percentage of 12 rats blocked at a dose 0.5 ug.; details: in the assay text read “14 rats” for “12 rats”; outline: as §1
SMILES,Antiovulatory activity (Rattus norvegicus [1]) [%],Antiovulatory activity (Rattus norvegicus [2]) [%],Antiovulatory activity (Rattus norvegicus [3]) [%]
CC(=O)N[C@H](Cc1ccc2ccccc2c1)C(=O)N[C@H](Cc1ccccc1)C(=O)N[C@H](Cc1ccccc1)C(=O)N[C@@H](CO)C(=O)N[C@@H](Cc1ccc(O)cc1)C(=O)N[C@H](CCCN=C(N)N)C(=O)N[C@@H](Cc1ccccc1)C(=O)N[C@@H](CCCN=C(N)N)C(=O)N1CCC[C@H]1C(=O)N[C@H](C)C(N)=O (HELM PEPTIDE1{[ac].[O=C([C@@H](Cc1ccc2ccccc2c1)N[*:1])[*:2]].[dF].[dF].S.Y.[dR].F.R.P.[dA].[am]}$$$$V2.0),56,100,–
CC(=O)N[C@H](Cc1ccc2ccccc2c1)C(=O)N[C@H](Cc1ccc(Cl)cc1)C(=O)N[C@H](Cc1ccc(O)cc1)C(=O)N[C@@H](CO)C(=O)N[C@@H](Cc1ccc(O)cc1)C(=O)N[C@H](CCCN=C(N)N)C(=O)N[C@@H](Cc1ccccc1)C(=O)N[C@@H](CCCN=C(N)N)C(=O)N1CCC[C@H]1C(=O)N[C@H](C)C(N)=O,–,–,86
